Active and inactive are the calls of the source.
What was measured:
[1] = Induction of cell cycle arrest in human JMAR cells assessed as accumulation at subG0 phase at 3 uM after 24 hrs by flow cytometry; format: functional
Summary of the method: (§1)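 Treated 24 h with 3.0 μM or DMSO vehicle. Cells trypsinized; 1×10⁶ washed in 0.9% NaCl and fixed 30 min at room temperature in cold 70% ethanol/0.9% NaCl. Stained with PI (50 μg/mL in PBS) 30 min, then DNase-free RNase (1 mg/mL) 30 min. Phase distribution (sub-G0, G0/G1, S, G2/M) by flow cytometry.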

[2] = Induction of cell cycle arrest in human MDA1986 cells assessed as accumulation at subG0 phase at 3 uM after 24 hrs by flow cytometry; format: functional; summary of the method: as §1
[3] = Induction of apoptosis in human JHU011 cells assessed as early apoptotic cells at 5 uM after 24 hrs by FITC-conjugated annexin V and propidium iodide staining-based flow cytometry; format: functional
Summary of the method: (§2)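 Cells given 5.0 μM for 24 h, harvested, and co-stained at 1×10⁶ cells/mL with annexin V-FITC and PI. Annexin binding buffer added before flow cytometry. Annexin V only scored as early apoptosis, annexin V+PI as late apoptosis, PI only as necrosis. Triplicate; t-test.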

[4] = test system: JHU011; experiment: Induction of apoptosis in human JHU011 cells assessed as mild increase in late apoptotic cells at 5 uM after 24 hrs by FITC-conjugated annexin V and propidium iodide staining-based flow cytometry; format: functional, cell-based; summary of the method: as §2
[5] = test system: JHU011; experiment: Induction of apoptosis in human JHU011 cells assessed as increase in non-viable necrotic cells at 5 uM after 24 hrs by FITC-conjugated annexin V and propidium iodide staining-based flow cytometry; format: functional, cell-based; summary of the method: as §2
[6] = test system: JMAR; experiment: Induction of apoptosis in human JMAR cells assessed as increase in early apoptotic cells at 5 uM after 24 hrs by FITC-conjugated annexin V and propidium iodide staining-based flow cytometry; format: functional, cell-based; summary of the method: as §2
[7] = test system: JMAR; experiment: Induction of apoptosis in human JMAR cells assessed as increase in late apoptotic cells at 5 uM after 24 hrs by FITC-conjugated annexin V and propidium iodide staining-based flow cytometry; format: functional, cell-based; summary of the method: as §2
[8] = test system: JMAR; experiment: Induction of apoptosis in human JMAR cells assessed as increase in non-viable necrotic cells at 5 uM after 24 hrs by FITC-conjugated annexin V and propidium iodide staining-based flow cytometry; format: functional, cell-based; summary of the method: as §2
[9] = test system: UM-SCC2; experiment: Induction of apoptosis in human UM-SCC2 cells assessed as increase in early apoptotic cells at 5 uM after 24 hrs by FITC-conjugated annexin V and propidium iodide staining-based flow cytometry; format: functional, cell-based; summary of the method: as §2
[10] = test system: UM-SCC2; experiment: Induction of apoptosis in human UM-SCC2 cells assessed as increase in late apoptotic cells at 5 uM after 24 hrs by FITC-conjugated annexin V and propidium iodide staining-based flow cytometry; format: functional, cell-based; summary of the method: as §2
[11] = test system: UM-SCC2; experiment: Induction of apoptosis in human UM-SCC2 cells assessed as increase in late non-viable necrotic cells at 5 uM after 24 hrs by FITC-conjugated annexin V and propidium iodide staining-based flow cytometry; format: functional, cell-based; summary of the method: as §2
[12] = test system: JHU011; experiment: Induction of apoptosis in human JHU011 cells assessed as decrease in procaspase-3 level at 1 to 6 uM after 24 hrs by Western blot analysis; format: functional, cell-based
Summary of the method: (§3)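 Cells exposed to increasing concentrations for 24 h, lysed in NP-40/Tris pH 7.5 buffer with protease inhibitors, NaF and orthovanadate. Equal protein run on SDS-PAGE, transferred to nitrocellulose. Probed overnight at 4 °C for uncleaved caspase 3 (pro-form) and uncleaved/cleaved PARP; HRP secondary 1 h at room temperature.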

[13] = test system: JHU011; experiment: Induction of apoptosis in human JHU011 cells assessed as induction of PRAP cleavage after 24 hrs by Western blot analysis; format: functional, cell-based; summary of the method: as §3
[14] = test system: JMAR; experiment: Induction of apoptosis in human JMAR cells assessed as decrease in procaspase-3 level at 1 to 6 uM after 24 hrs by Western blot analysis; format: functional, cell-based; summary of the method: as §3
[15] = test system: JMAR; experiment: Induction of apoptosis in human JMAR cells assessed as induction of PRAP cleavage after 24 hrs by Western blot analysis; format: functional, cell-based; summary of the method: as §3
[16] = test system: UM-SCC2; experiment: Induction of apoptosis in human UM-SCC2 cells assessed as decrease in procaspase-3 level at 1 to 6 uM after 24 hrs by Western blot analysis; format: functional, cell-based; summary of the method: as §3
[17] = test system: UM-SCC2; experiment: Induction of apoptosis in human UM-SCC2 cells assessed as induction of PRAP cleavage after 24 hrs by Western blot analysis; format: functional, cell-based; summary of the method: as §3
[18] = species: Homo sapiens; experiment: Induction of apoptosis in human MDA1986 cells assessed as decrease in procaspase-3 level at 1 to 6 uM after 24 hrs by Western blot analysis; format: functional, cell-based; summary of the method: as §3
[19] = species: Homo sapiens; experiment: Induction of apoptosis in human MDA1986 cells assessed as induction of PRAP cleavage at 1 to 6 uM after 24 hrs by Western blot analysis; format: functional, cell-based; summary of the method: as §3
[20] = biological target: RAC-alpha serine/threonine-protein kinase (Homo sapiens) (UniProt P31749); experiment: Inhibition of Akt phosphorylation in human JHU011 cells after 24 hrs by Western blot analysis; format: cell-based
RAC-alpha serine/threonine-protein kinase (Homo sapiens), sequence (P31749 whole entry): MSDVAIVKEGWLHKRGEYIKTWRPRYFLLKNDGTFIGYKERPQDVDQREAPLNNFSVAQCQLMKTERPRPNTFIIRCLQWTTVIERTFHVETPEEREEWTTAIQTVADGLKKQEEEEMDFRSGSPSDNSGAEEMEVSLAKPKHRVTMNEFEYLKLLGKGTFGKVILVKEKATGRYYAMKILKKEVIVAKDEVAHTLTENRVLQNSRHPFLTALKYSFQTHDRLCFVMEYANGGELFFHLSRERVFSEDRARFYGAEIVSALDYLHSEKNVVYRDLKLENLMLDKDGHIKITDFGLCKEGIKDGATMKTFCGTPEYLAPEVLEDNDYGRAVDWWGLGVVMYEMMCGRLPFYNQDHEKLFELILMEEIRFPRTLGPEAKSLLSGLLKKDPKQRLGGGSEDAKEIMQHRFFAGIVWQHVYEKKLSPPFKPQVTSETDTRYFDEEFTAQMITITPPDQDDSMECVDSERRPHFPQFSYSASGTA
Summary of the method: (§4)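 Increasing concentrations for 24 h. NP-40 lysates (with NaF and orthovanadate) cleared at 14,000 × g, equal protein separated by SDS-PAGE and blotted. Probed for phospho-Akt (Ser473), total Akt, phospho-ERK1/2 and total ERK; β-actin loading control. Primary antibody overnight at 4 °C, HRP secondary 1 h.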

[21] = biological target: RAC-alpha serine/threonine-protein kinase (Homo sapiens) (UniProt P31749); experiment: Inhibition of Akt phosphorylation in human UM-SCC2 cells after 24 hrs by Western blot analysis; format: cell-based; summary of the method: as §4
[22] = biological target: RAC-alpha serine/threonine-protein kinase (Homo sapiens) (UniProt P31749); experiment: Inhibition of Akt phosphorylation in human MDA1986 cells after 24 hrs by Western blot analysis; format: cell-based; summary of the method: as §4
[23] = biological target: RAC-alpha serine/threonine-protein kinase (Homo sapiens) (UniProt P31749); experiment: Inhibition of Akt phosphorylation in human JMAR cells after 24 hrs by Western blot analysis; format: cell-based; summary of the method: as §4
[24] = biological target: RAC-alpha serine/threonine-protein kinase (Homo sapiens) (UniProt P31749); experiment: Inhibition of Akt in human MDA1986 cells assessed as highest required for enzyme activity after 24 hrs by Western blot analysis; format: cell-based; summary of the method: as §4

CC1=C(CO)C(=O)O[C@@H]([C@@H](C)[C@H]2CC[C@H]3[C@@H]4C[C@H]5O[C@]56[C@@H](O)C=CC(=O)[C@]6(C)[C@H]4CC[C@]23C)C1 [WITHAFERIN A]
8%: Activity [2]
14.8%: Activity [3]
12%: Activity [1]
active: Activity [4] | Activity [6] | Activity [7] | Activity [8] | Activity [9] | Activity [10] | Activity [11] | Activity [12] | Activity [13] Dose-dependent effect | Activity [14] | Activity [15] Dose-dependent effect | Activity [16] | Activity [17] Dose-dependent effect | Activity [18] | Activity [19] | inhibition [20] Dose-dependent effect | inhibition [21] Dose-dependent effect | inhibition [22] Dose-dependent effect | inhibition [23] Dose-dependent effect
inactive: Activity [5]
2.5 µM: Activity [24]
